From ChEMBL document CHEMBL3856208, “Lupane and 18α-oleanane derivatives substituted in the position 2, their cytotoxicity and influence on cancer cells” (Eur J Med Chem, 2016)

Columns and labels:
[1] = Cytotoxicity against human CCRF-CEM cells after 72 hrs by MTS assay; type: functional, cell-based
Method in brief: (§1)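 Cells seeded at 25000–35000 cells/mL, compounds from DMSO dosed at time zero as four-fold dilutions. Exposure 72 h at 37 °C, 5% CO2, with MTS added for 1–4 h and OD read at 490 nm. Survival expressed as % of mean control OD, with IC50 from dose-response curves. Run as technical duplicates in at least three biological replicates.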

[2] = Cytotoxicity against human CEM/DNR cells after 72 hrs by MTS assay; type: functional, cell-based; method in brief: as §1
[3] = Cytotoxicity against human K562 cells after 72 hrs by MTS assay; type: functional, cell-based; conditions: K562, 72 h; method in brief: as §1
[4] = Cytotoxicity against human K562-TAX cells after 72 hrs by MTS assay; type: functional, cell-based; method in brief: as §1
[5] = Cytotoxicity against human A549 cells after 72 hrs by MTS assay; type: functional, cell-based; conditions: A549, 72 h; method in brief: as §1
[6] = Cytotoxicity against human HCT116 cells after 72 hrs by MTS assay; type: functional, cell-based; conditions: HCT-116, 72 h; method in brief: as §1
[7] = Cytotoxicity against p53 deficient human HCT116 cells after 72 hrs by MTS assay; type: functional, cell-based; conditions: HCT-116, 72 h; method in brief: as §1
[8] = Cytotoxicity against human U2OS cells after 72 hrs by MTS assay; type: functional, cell-based; method in brief: as §1
[9] = Cytotoxicity against human BJ cells after 72 hrs by MTS assay; type: toxicity, cell-based; method in brief: as §1
[10] = Cytotoxicity against human MRC5 cells after 72 hrs by MTS assay; type: toxicity, cell-based; method in brief: as §1
[11] = Therapeutic index, ratio of IC50 for human BJ cells to IC50 for human CCRF-CEM cells; type: cell-based; conditions: BJ cells versus CCRF-CEM cells, read-out: Ratio IC50
[12] = Therapeutic index, ratio of IC50 for human MRC5 cells to IC50 for human CCRF-CEM cells; type: cell-based; conditions: MRC5 cells versus CCRF-CEM cells, read-out: Ratio IC50

CC1(C)CC[C@]23CC[C@]4(C)[C@H](CC[C@@H]5[C@@]6(C)C=C(N)C(=O)C(C)(C)[C@@H]6CC[C@]54C)[C@H]2[C@H]1OC3
IC50 [1]: > 50 µM

CC(C)[C@@H]1CC[C@]2(C(=O)O)CC[C@]3(C)[C@H](CC[C@@H]4[C@@]5(C)C=C(O)C(=O)C(C)(C)[C@@H]5CC[C@]43C)[C@@H]12
IC50 [1]: 6 µM

CC(C)[C@@H]1CC[C@]2(C(=O)O)CC[C@]3(C)[C@H](CC[C@@H]4[C@@]5(C)CC(Br)C(=O)C(C)(C)[C@@H]5CC[C@]43C)[C@@H]12 (stereo partly drawn)
IC50 [1]: 2 µM

CC(C)[C@@H]1CC[C@]2(C(=O)O)CC[C@]3(C)[C@H](CC[C@@H]4[C@@]5(C)CCC(=O)C(C)(C)[C@@H]5CC[C@]43C)[C@@H]12 [DIHYDROBETULONIC ACID]
IC50 [1]: 4 µM

CC(C)[C@@H]1CC[C@]2(C(=O)O)CC[C@]3(C)[C@H](CC[C@@H]4[C@@]5(C)CC([N+](=O)[O-])=C(O)C(C)(C)[C@@H]5CC[C@]43C)[C@@H]12
IC50 [1]: 31.8 to 32 µM
IC50 [2]: 36.1 µM
IC50 [3]: 10.1 µM
IC50 [4]: 20.6 µM
IC50 [5]: 31.3 µM
IC50 [6]: > 50 µM
IC50 [7]: > 50 µM
IC50 [8]: > 50 µM
IC50 at 72 h [9]: > 50 µM
IC50 at 72 h [10]: > 50 µM
selectivity ratio [11]: > 1.6
selectivity ratio [12]: > 1.6

CC(C)[C@@H]1CC[C@]2(C(=O)O)CC[C@]3(C)[C@H](CC[C@@H]4[C@@]5(C)C=C(NC6=C[C@]7(C)[C@H]8CC[C@@H]9[C@H]%10[C@H](C(C)C)CC[C@]%10(C(=O)O)CC[C@@]9(C)[C@]8(C)CC[C@H]7C(C)(C)C6=O)C(=O)C(C)(C)[C@@H]5CC[C@]43C)[C@@H]12
IC50 [1]: 26.6 to 27 µM
IC50 [2]: 33.9 µM
IC50 [3]: > 50 µM
IC50 [4]: 20.1 µM
IC50 [5]: > 50 µM
IC50 [6]: > 50 µM
IC50 [7]: > 50 µM
IC50 [8]: > 50 µM
IC50 at 72 h [9]: > 50 µM
IC50 at 72 h [10]: > 50 µM
selectivity ratio [11]: > 1.9
selectivity ratio [12]: > 1.9

CC1(C)CC[C@]23CC[C@]4(C)[C@H](CC[C@@H]5[C@@]6(C)CC7=C(OCCS7)C(C)(C)[C@@H]6CC[C@]54C)[C@H]2[C@H]1OC3
IC50 [1]: > 50 µM

CC1(C)CC[C@]23CC[C@]4(C)[C@H](CC[C@@H]5[C@@]6(C)C=C(O)C(=O)C(C)(C)[C@@H]6CC[C@]54C)[C@H]2[C@H]1OC3
IC50 [1]: 13 to 13.1 µM
IC50 [2]: > 50 µM
IC50 [3]: 16.9 µM
IC50 [4]: 45.3 µM
IC50 [5]: > 50 µM
IC50 [6]: 41.6 µM
IC50 [7]: 33.4 µM
IC50 [8]: 45.8 µM
IC50 at 72 h [9]: > 50 µM
IC50 at 72 h [10]: 25.4 µM
selectivity ratio [11]: > 2.9
selectivity ratio [12]: > 2.9

CC1(C)CC[C@]23CC[C@]4(C)[C@H](CC[C@@H]5[C@@]6(C)C[C@H](NC(=O)CCC(=O)O)[C@H](O)C(C)(C)[C@@H]6CC[C@]54C)[C@H]2[C@H]1OC3
IC50 [1]: > 50 µM

CC(=O)N[C@H]1C[C@]2(C)[C@H]3CC[C@@H]4[C@H]5[C@H]6OC[C@@]5(CCC6(C)C)CC[C@@]4(C)[C@]3(C)CC[C@H]2C(C)(C)[C@H]1OC(C)=O
IC50 [1]: > 50 µM

CC1(C)CC[C@]23CC[C@]4(C)[C@H](CC[C@@H]5[C@@]6(C)CCC(=O)C(C)(C)[C@@H]6CC[C@]54C)[C@H]2[C@H]1OC3
IC50 [1]: > 50 µM

CC1(C)CC[C@]23CC[C@]4(C)[C@H](CC[C@@H]5[C@@]6(C)C[C@@H](NC(=O)CCC(=O)O)[C@H](O)C(C)(C)[C@@H]6CC[C@]54C)[C@H]2[C@H]1OC3
IC50 [1]: > 50 µM

CC(C)[C@@H]1CC[C@]2(C(=O)O)CC[C@]3(C)[C@H](CC[C@@H]4[C@@]5(C)CC([N+](=O)[O-])([N+](=O)[O-])C(=O)C(C)(C)[C@@H]5CC[C@]43C)[C@@H]12
IC50 [1]: 28.6 to 29 µM
IC50 [2]: 46.6 µM
IC50 [3]: > 50 µM
IC50 [4]: 29.9 µM
IC50 [5]: > 50 µM
IC50 [6]: > 50 µM
IC50 [7]: > 50 µM
IC50 [8]: > 50 µM
IC50 at 72 h [9]: > 50 µM
IC50 at 72 h [10]: > 50 µM
selectivity ratio [11]: > 1.7
selectivity ratio [12]: > 1.7

CC(=O)NC1C[C@]2(C)[C@H]3CC[C@@H]4[C@H]5[C@H]6OC[C@@]5(CCC6(C)C)CC[C@@]4(C)[C@]3(C)CC[C@H]2C(C)(C)C1=O (stereo partly drawn)
IC50 [1]: 32 to 32.2 µM
IC50 [2]: > 50 µM
IC50 [3]: 32.4 µM
IC50 [4]: > 50 µM
IC50 [5]: > 50 µM
IC50 [6]: 42.9 µM
IC50 [7]: 38.7 µM
IC50 [8]: > 50 µM
IC50 at 72 h [9]: > 50 µM
IC50 at 72 h [10]: 21.6 µM
selectivity ratio [11]: > 1.1
selectivity ratio [12]: > 1.1

CC1(C)CC[C@]23CC[C@]4(C)[C@H](CC[C@@H]5[C@@]6(C)C=C(NC7=C[C@]8(C)[C@H]9CC[C@@H]%10[C@@H]%11[C@H]%12OC[C@@]%11(CCC%12(C)C)CC[C@@]%10(C)[C@]9(C)CC[C@H]8C(C)(C)C7=O)C(=O)C(C)(C)[C@@H]6CC[C@]54C)[C@H]2[C@H]1OC3
IC50 [1]: > 50 µM

CC1(C)CC[C@]23CC[C@]4(C)[C@H](CC[C@@H]5[C@@]6(C)C[C@@H](N=[N+]=[N-])[C@H](O)C(C)(C)[C@@H]6CC[C@]54C)[C@H]2[C@H]1OC3
IC50 [1]: > 50 µM

COC(=O)CCC(=O)N[C@@H]1C[C@]2(C)[C@H]3CC[C@@H]4[C@H]5[C@H]6OC[C@@]5(CCC6(C)C)CC[C@@]4(C)[C@]3(C)CC[C@H]2C(C)(C)[C@H]1O
IC50 [1]: > 50 µM

CC(=O)NC1=C[C@]2(C)[C@H]3CC[C@@H]4[C@H]5[C@H]6OC[C@@]5(CCC6(C)C)CC[C@@]4(C)[C@]3(C)CC[C@H]2C(C)(C)C1=O
IC50 [1]: 29.9 to 30 µM
IC50 [2]: 35.3 µM
IC50 [3]: 37.9 µM
IC50 [4]: 30.5 µM
IC50 [5]: > 50 µM
IC50 [6]: > 50 µM
IC50 [7]: > 50 µM
IC50 [8]: > 50 µM
IC50 at 72 h [9]: > 50 µM
IC50 at 72 h [10]: > 50 µM
selectivity ratio [11]: > 1.7
selectivity ratio [12]: > 1.7

CC(C)[C@@H]1CC[C@]2(C(=O)O)CC[C@]3(C)[C@H](CC[C@@H]4[C@@]5(C)CC(N=[N+]=[N-])C(=O)C(C)(C)[C@@H]5CC[C@]43C)[C@@H]12 (stereo partly drawn)
IC50 [1]: 17 to 17.5 µM
IC50 [2]: 16 µM
IC50 [3]: 14.2 µM
IC50 [4]: 10.6 µM
IC50 [5]: 25.7 µM
IC50 [6]: > 50 µM
IC50 [7]: > 50 µM
IC50 [8]: 48.9 µM
IC50 at 72 h [9]: > 50 µM
IC50 at 72 h [10]: > 50 µM
selectivity ratio [11]: > 2.9
selectivity ratio [12]: > 2.9

CC(C)[C@@H]1CC[C@]2(C(=O)O)CC[C@]3(C)[C@H](CC[C@@H]4[C@@]5(C)C=C(N)C(=O)C(C)(C)[C@@H]5CC[C@]43C)[C@@H]12
IC50 [1]: 26.6 to 27 µM
IC50 [2]: 33.9 µM
IC50 [3]: > 50 µM
IC50 [4]: 20.1 µM
IC50 [5]: > 50 µM
IC50 [6]: > 50 µM
IC50 [7]: > 50 µM
IC50 [8]: > 50 µM
IC50 at 72 h [9]: > 50 µM
IC50 at 72 h [10]: > 50 µM
selectivity ratio [11]: > 1.9
selectivity ratio [12]: > 1.9

C=C(C)[C@@H]1CC[C@]2(C(=O)O)CC[C@]3(C)[C@H](CC[C@@H]4[C@@]5(C)CCC(=O)C(C)(C)[C@@H]5CC[C@]43C)[C@@H]12 [BETUNOLIC ACID]
IC50 [1]: 14 µM

COC(=O)CCC(=O)N[C@H]1C[C@]2(C)[C@H]3CC[C@@H]4[C@H]5[C@H]6OC[C@@]5(CCC6(C)C)CC[C@@]4(C)[C@]3(C)CC[C@H]2C(C)(C)[C@H]1O
IC50 [1]: > 50 µM

CC1(C)CC[C@]23CC[C@]4(C)[C@H](CC[C@@H]5[C@@]6(C)CC(Br)C(=O)C(C)(C)[C@@H]6CC[C@]54C)[C@H]2[C@H]1OC3 (stereo partly drawn)
IC50 [1]: > 50 µM

CC1(C)CC[C@]23CC[C@]4(C)[C@H](CC[C@@H]5[C@@]6(C)CC[C@H](O)C(C)(C)[C@@H]6CC[C@]54C)[C@H]2[C@H]1OC3 [ALLOBETULIN]
IC50 [1]: > 50 µM

CC(=O)N[C@@H]1C[C@]2(C)[C@H]3CC[C@@H]4[C@H]5[C@H]6OC[C@@]5(CCC6(C)C)CC[C@@]4(C)[C@]3(C)CC[C@H]2C(C)(C)[C@H]1OC(C)=O
IC50 [1]: > 50 µM

C=C(C)[C@@H]1CC[C@]2(CO)CC[C@]3(C)[C@H](CC[C@@H]4[C@@]5(C)CC[C@H](O)C(C)(C)[C@@H]5CC[C@]43C)[C@@H]12 [BETULIN]
IC50 [1]: > 50 µM

CC1(C)CC[C@]23CC[C@]4(C)[C@H](CC[C@@H]5[C@@]6(C)CC([N+](=O)[O-])=C(O)C(C)(C)[C@@H]6CC[C@]54C)[C@H]2[C@H]1OC3
IC50 [1]: > 50 µM

CC1(C)CC[C@]23CC[C@]4(C)[C@H](CC[C@@H]5[C@@]6(C)CC([N+](=O)[O-])([N+](=O)[O-])C(=O)C(C)(C)[C@@H]6CC[C@]54C)[C@H]2[C@H]1OC3
IC50 [1]: > 50 µM

CC1(C)CC[C@]23CC[C@]4(C)[C@H](CC[C@@H]5[C@@]6(C)C[C@H](N=[N+]=[N-])[C@H](O)C(C)(C)[C@@H]6CC[C@]54C)[C@H]2[C@H]1OC3
IC50 [1]: > 50 µM

CC1(C)CC[C@]23CC[C@]4(C)[C@H](CC[C@@H]5[C@@]6(C)CC(N=[N+]=[N-])C(=O)C(C)(C)[C@@H]6CC[C@]54C)[C@H]2[C@H]1OC3 (stereo partly drawn)
IC50 [1]: > 50 µM
